The values that follow come from paper PMC10951637 (iScience, 2024).

The conditions of series [1]: cited from earlier work.
The subject of series [2] is diabetic db/db mice. The experiment in a line: Chronic efficacy study. The series is classed as in vivo. The note with it: for HbA1c value attenuated from baseline / body weight increase: 25 nmol/kg s.c. once daily for 4 weeks, n = 5; for reduction of AUC glucose 0–210 min, OGTT day 15: chronic study, 25 nmol/kg s.c. once daily, day 15, n = 5.
Series [3] relates to blood glucose of non-fasted db/db mice. Description: Hypoglycemic duration assay. Type of series: in vivo, C57BL/6 db/db mice. The note with it: single s.c. dose 25 nmol/kg, 0 to 36 h, n = 5. The method, boiled down: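 Non-fasted male C57BL/6 db/db mice with free food and water were randomised into groups (n = 5). Each got one s.c. dose of 25 nmol/kg test compound, or PBS as control. Tail-blood glucose was read by glucometer at 0, 0.5, 1, 2, 4, 6, 8, 10, 24 and 36 h. […] Data are mean ± SD, one-way ANOVA with Tukey test.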

The conditions of series [4]: phase 2b, oral, adults with obesity; cited from earlier work.
The mark [5] stands for this setting: phase III study (SURPASS-1), across all doses.

“tirzepatide: imbalanced GLP-1R/GIPR co-agonist, fatty diacid conjugated to K”: the weight loss entry in series [1] (in T2D treatment and in obesity independent of diabetes) was “more than 20%”. Further, in series [1] (setting [5]), the “incidence of gastrointestinal disorders” value is 28–41% and the study drug discontinuation was 3–7%.
As to liraglutide, in series [2], the “HbA1c value attenuated from baseline” value is given as around 30%; the body weight increase is listed as around 7.4%; the “reduction of AUC glucose 0–210 min, OGTT day 15” value is listed as around 40%.
For exendin-4: GLP-1R mono-agonist, in series [2], the “HbA1c value attenuated from baseline” value is “approximately 15%”; the body weight increase is recorded as around 6.9%; the “reduction of AUC glucose 0–210 min, OGTT day 15” value is around 18%. Also, the “glucose AUC0–36h (in words)” value in series [3] is listed as “comparable to that of the PBS group”.
Take `N#Cc1ccc(COc2cccc(C3CCN(Cc4nc5ccc(C(=O)O)cc5n4C[C@@H]4CCO4)CC3)n2)c(F)c1` [Danuglipron]: in series [4], the discontinuation rate entry is on record as “greater than 50%”, the rate of diarrhea is reported as 25%, the rate of nausea was 73% and the rate of vomiting is 47%.
